Data from ChEMBL document CHEMBL4138207, “Phenolic Substances from Ocimum Species Enhance Glucose-Stimulated Insulin Secretion and Modulate the Expression of Key Insulin Regulatory Genes in Mice Pancreatic Islets” (J Nat Prod, 2017).
Calls of active or inactive are those of the source. The rule behind the calls is not given here.

Tests used:
[1] = Induction of 16.7 mM glucose-stimulated insulin secretion in NMRI mouse pancreatic islets at 10^-6 M after 60 mins by radioimmunoassay relative to 16.7 mM glucose control; format: functional, Pancreatic islet
How it was run: (§1)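 Female NMRI mouse islets, cultured overnight, were preincubated 30 min in KRB with 3.3 mM glucose and 0.1% BSA. Single islets were then incubated 60 min at 37 °C in HEPES-KRB (pH 7.4) with 16.7 mM glucose plus compound at 10−10, 10−8 or 10−6 M, diluted from 10−4 M aqueous stock. Medium insulin was measured by RIA and expressed as fold of the 16.7 mM glucose control; 24 replicates.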

[2] = Induction of 16.7 mM glucose-stimulated insulin secretion in NMRI mouse pancreatic islets at 10^-8 M after 60 mins by radioimmunoassay relative to 16.7 mM glucose control; format: functional, Pancreatic islet; how it was run: as §1
[3] = Induction of 16.7 mM glucose-stimulated insulin secretion in NMRI mouse pancreatic islets at 10^-10 M after 60 mins by radioimmunoassay relative to 16.7 mM glucose control; format: functional, Pancreatic islet; how it was run: as §1
[4] = Induction of 3.3 mM glucose-stimulated insulin secretion in NMRI mouse pancreatic islets at 10^-6 M after 60 mins by radioimmunoassay; format: cell-based; settings: pancreatic islet, 1 h, 1 µM
How it was run: (§2)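 Islets from adult female NMRI mice (22–25 g), collagenase-isolated and cultured overnight in RPMI 1640 (11.1 mM glucose, 10% FCS) at 37 °C. After 30 min preincubation in KRB with 3.3 mM glucose and 0.1% BSA, single islets were incubated 60 min at 37 °C in HEPES-KRB (pH 7.4) at 3.3, 6.6, 11.1 or 16.7 mM glucose ± compound at 10−6 M. Insulin in the medium was measured by RIA, reported in ng/mL; n = 16 per treatment.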

[5] = Induction of 6.6 mM glucose-stimulated insulin secretion in NMRI mouse pancreatic islets at 10^-6 M after 60 mins by radioimmunoassay; format: cell-based; settings: pancreatic islet, 1 h, 1 µM; how it was run: as §2
[6] = tested on: Pancreatic islet; assay: Induction of 16.7 mM glucose-stimulated insulin secretion in NMRI mouse pancreatic islets at 10^-6 M after 60 mins by radioimmunoassay; format: functional, cell-based; how it was run: as §2
[7] = Induction of 16.7 mM glucose-stimulated insulin secretion in NMRI mouse pancreatic islets at 10^-8 M pretreated for 72 hrs in presence of 11.1 mM glucose followed by 16.7 mM glucose stimulation after 60 mins by radioimmunoassay relative to 16.7 mM glucose control; format: functional, Pancreatic islet
How it was run: (§3)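 Islets from female NMRI mice were cultured 72 h in RPMI with 11.1 mM glucose and 10% FCS, ± compound at 10−8 M final. They were rinsed and preincubated 30 min in KRB with 3.3 mM glucose and 0.1% BSA. Single islets were then stimulated 60 min at 37 °C with 3.3 or 16.7 mM glucose. Insulin was measured by RIA as fold of the 16.7 mM glucose control; 24 replicates.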

[8] = Induction of 3.3 mM glucose-stimulated insulin secretion in NMRI mouse pancreatic islets at 10^-8 M pretreated for 72 hrs in presence of 11.1 mM glucose followed by 3.3 mM glucose stimulation after 60 mins by radioimmunoassay; format: cell-based; settings: pancreatic islet, 1 h, 0.01 µM; how it was run: as §3
[9] = tested on: Pancreatic islet; assay: Upregulation of INS1 mRNA expression in NMRI mouse pancreatic islets at 10^-8 M after 72 hrs by Taqman-based qRT-PCR analysis; format: functional, cell-based
How it was run: (§4)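 Female NMRI mouse islets were exposed 72 h to compound at 10−8 M in RPMI with 11.1 mM glucose. Islets from 2–3 mice (180–200) were pooled for Trizol RNA extraction. Reverse transcription and 14-cycle preamplification preceded TaqMan real-time PCR. Data were normalized to the geometric mean of 18S and Hprt1 by the (1+efficiency)−ΔCT method and expressed as fold versus untreated control. Samples were run in triplicate, each measured in triplicate.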

[10] = tested on: Pancreatic islet; assay: Upregulation of INS2 mRNA expression in NMRI mouse pancreatic islets at 10^-8 M after 72 hrs by Taqman-based qRT-PCR analysis; format: functional, cell-based; how it was run: as §4
[11] = tested on: Pancreatic islet; assay: Upregulation of PDX1 mRNA expression in NMRI mouse pancreatic islets at 10^-8 M after 72 hrs by Taqman-based qRT-PCR analysis; format: functional, cell-based; how it was run: as §4
[12] = tested on: Pancreatic islet; assay: Upregulation of INSR mRNA expression in NMRI mouse pancreatic islets at 10^-8 M after 72 hrs by Taqman-based qRT-PCR analysis; format: functional, cell-based; how it was run: as §4
[13] = tested on: Pancreatic islet; assay: Upregulation of IRS1 mRNA expression in NMRI mouse pancreatic islets at 10^-8 M after 72 hrs by Taqman-based qRT-PCR analysis; format: functional, cell-based; how it was run: as §4
[14] = tested on: Pancreatic islet; assay: Upregulation of GLUT2 mRNA expression in NMRI mouse pancreatic islets at 10^-8 M after 72 hrs by Taqman-based qRT-PCR analysis; format: functional, cell-based; how it was run: as §4
[15] = tested on: Pancreatic islet; assay: Upregulation of […] mRNA expression in NMRI mouse pancreatic islets at 10^-8 M after 72 hrs by Taqman-based qRT-PCR analysis; format: functional, cell-based; how it was run: as §4
[16] = tested on: Pancreatic islet; assay: Upregulation of GCGR mRNA expression in NMRI mouse pancreatic islets at 10^-8 M after 72 hrs by Taqman-based qRT-PCR analysis; format: functional, cell-based; how it was run: as §4
[17] = tested on: Pancreatic islet; assay: (§5) Induction of 11.1 mM glucose-stimulated insulin secretion in NMRI mouse pancreatic islets at 10^-6 M after 60 mins by radioimmunoassay relative to control; format: functional; how it was run: as §2
[18] = as §5; format: functional, Pancreatic islet; how it was run: as §2

| Compound | fold change (FC) [1] | fold change (FC) [2] | fold change (FC) [3] | Activity [4] | Activity [5] | Activity [6] | fold change (FC) [7] | Activity [8] | Activity [9] | Activity [10] | Activity [11] | Activity [12] | Activity [13] | Activity [14] | Activity [15] | Activity [16] | Activity [17] | Activity [18] |
| --- | --- | --- | --- | --- | --- | --- | --- | --- | --- | --- | --- | --- | --- | --- | --- | --- | --- | --- |
| O=C(/C=C/c1ccc(O)c(O)c1)O[C@@H](C(=O)O)[C@@H](OC(=O)/C=C/c1ccc(O)c(O)c1)C(=O)O [CICHORIC ACID] | 4.1 | 1.9 | 1.8 | Non-Toxic | Non-Toxic | Active | 3.5 | Non-Toxic | Active | Active | Active | Active | Active | inactive | inactive | inactive |  |  |
| O=C(O)/C=C/c1ccc(O)c(O)c1 [CAFFEIC ACID] | 2 | 1.7 |  | Non-Toxic | Non-Toxic | Active | 1.5 | Non-Toxic | inactive | inactive | Active | inactive | inactive | Active | Active | inactive | inactive |  |
| O=c1cc(-c2ccc(O)cc2)oc2c([C@@H]3O[C@H](CO)[C@@H](O)[C@H](O)[C@H]3O)c(O)c([C@@H]3O[C@H](CO)[C@@H](O)[C@H](O)[C@H]3O)c(O)c12 | 2.3 | 2.3 | 2.5 | Non-Toxic | Non-Toxic | Active | 2.2 | Non-Toxic | inactive | inactive | inactive | Active | inactive | inactive | inactive | inactive |  |  |
| O=C(/C=C/c1ccc(O)c(O)c1)O[C@@H](C(=O)O)[C@@H](O)C(=O)O [CAFTARIC ACID] | 5.5 | 5.1 | 2.8 | Non-Toxic | Non-Toxic | Active | 3.2 | Non-Toxic | Active | Active | inactive | Active | inactive | inactive | inactive | inactive |  |  |
| O=C(/C=C/c1ccc(O)c(O)c1)O[C@H](Cc1ccc(O)c(O)c1)C(=O)O [ROSMARINIC ACID] | 4.9 | 2.8 | 3.3 | Non-Toxic | Non-Toxic | Active | 3.4 | Non-Toxic | Active | Active | Active | Active | Active | Active | inactive | inactive |  | 68% |
